B1: tRNA (parent)
chain: GUUCCGUUGGCGUAAUGGUAACGCGUCUCCCUCCUAAGGAGAAGACUGCGGGUUCGAGUCCCGUACGGAACG

Variants of: B1
Assay: yeast fitness, log relative to wild type (ln ratio); higher = fitter; tRNA-Arg(CCU), competitive growth, 37 C, 1 M NaCl
Method in brief: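 A combinatorial tRNA-Arg(CCU) variant library was carried on a HIS3 centromeric plasmid in BY4742 lacking the chromosomal gene, from two independent transformations. Pools grew 4 generations in SC-HIS at 30 °C, then ~6.5 generations (~26.5 h) in SC-HIS 1M NaCl at 37 °C, with three outputs per input. Variants were counted by 125 bp paired-end Illumina sequencing. Fitness is ln of each genotype's generations (OD-scaled log2 output/input frequency, inverse-variance weighted across replicates) over the wild-type's.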

Row | Variant | yeast fitness (ln)
1 | AUUCCGUUGGCGUAAUGGUAACGCGUUUCCCUCCUAAGGAGAAGACUGCGGGUUCGAGUCCCGUACGGAGCG | -0.163
2 | AUUCCGUUGGCGUAAUGGUAACGCGUUUCCCUCCUAAGGAGAAGACUGCGGGUUCGAGUCCCGUACGGAUCG | -0.112
3 | AUUCCGUUGGCGUAAUGGUAACGCGUUUCCCUCCUAAGGAGAAGAUUGCGGGUUCGAGUCCCGUACGGGUUG | -0.301
4 | AUUCCGUUGGCGUAAUGGUAACGCGUUUCCCUCCUAAGGAGACGAUUGCGGGUUCGAGUCCCGUAUGGAUUG | -0.469
5 | AUUCCGUUGGCGUAAUGGUAACGCGUUUCCCUCCUAAGGAGAAGAUUGCGGGUUCGAGUCCCGUAAGGGGUG | -0.193
6 | AUUCCGUUGGCGUAAUGGUAACGCGUUUCCCUCCUAAGGAGACGACUGCGGGUUCGAGUCCCGUAUGGGUCG | -0.325
7 | AUUCCGUUGGCGUAAUGGUAACGCGUUUCCCUCCUAAGGAGACGACUGCGGGUUCGAGUCCCGUAUGGGGCG | -0.295
8 | AUUCCGUUGGCGUAAUGGUAACGCGUUUCCCUCCUAAGGAGAAGAUUGCGGGUUCGAGUCCCGUAUGGAGCG | -0.157
9 | AUUCCGUUGGCGUAAUGGUAACGCGUUUCCCUCCUAAGGAGAAGAUUGCGGGUUCGAGUCCCGUAUGGAUCG | -0.154
10 | AUUCCGUUGGCGUAAUGGUAACGCGUUUCCCUCCUAAGGAGAAGAUUGCGGGUUCGAGUCCCGUAAGGAUCG | -0.182
11 | AUUCCGUUGGCGUAAUGGUAACGCGUUUCCCUCCUAAGGAGAAGAUUGCGGGUUCGAGUCCCGUAAGGAGCG | -0.213
12 | AUUCCGUUGGCGUAAUGGUAACGCGUUUCCCUCCUAAGGAGACGACUGCGGGUUCGAGUCCCGUAUGGGGUG | -0.371
13 | AUUCCGUUGGCGUAAUGGUAACGCGUUUCCCUCCUAAGGAGAAGAUUGCGGGUUCGAGUCCCGUAAGGGGCG | -0.248
14 | AUUCCGUUGGCGUAAUGGUAACGCGUUUCCCUCCUAAGGAGAAGAUUGCGGGUUCGAGUCCCGUAAGGGUCG | -0.179
15 | AUUCCGUUGGCGUAAUGGUAACGCGUUUCCCUCCUAAGGAGAAGAUUGCGGGUUCGAGUCCCGUAAGGGUUG | -0.411
16 | AUUCCGUUGGCGUAAUGGUAACGCGUUUCCCUCCUAAGGAGACGACUGCGGGUUCGAGUCCCGUAAGGGUCG | -0.391
17 | AUUCCGUUGGCGUAAUGGUAACGCGUUUCCCUCCUAAGGAGACGACUGCGGGUUCGAGUCCCGUAAGGGGCG | -0.279
18 | AUUCCGUUGGCGUAAUGGUAACGCGUUUCCCUCCUAAGGAGACGAUUGCGGGUUCGAGUCCCGUACGGAAUG | -0.0315
19 | AUUCCGUUGGCGUAAUGGUAACGCGUUUCCCUCCUAAGGAGAAGAUUGCGGGUUCGAGUCCCGUAUGGAGUG | -0.223

Row | Variant | yeast fitness (ln)
20 | AUUCCGUUGGCGUAAUGGUAACGCGUUUCCCUCCUAAGGAGACGACUGCGGGUUCGAGUCCCGUAUGGGAUG | -0.343
21 | AUUCCGUUGGCGUAAUGGUAACGCGUUUCCCUCCUAAGGAGACGAUUGCGGGUUCGAGUCCCGUAUGGAGCG | -0.226
22 | AUUCCGUUGGCGUAAUGGUAACGCGUUUCCCUCCUAAGGAGACGAUUGCGGGUUCGAGUCCCGUAUGGAUCG | -0.173
23 | AUUCCGUUGGCGUAAUGGUAACGCGUUUCCCUCCUAAGGAGAAGAUUGCGGGUUCGAGUCCCGUACGGGGUG | -0.16
24 | AUUCCGUUGGCGUAAUGGUAACGCGUUUCCCUCCUAAGGAGAAGAUUGCGGGUUCGAGUCCCGUAAGGAGUG | -0.187
25 | AUUCCGUUGGCGUAAUGGUAACGCGUUUCCCUCCUAAGGAGAAGACUGCGGGUUCGAGUCCCGUAAGGGGUG | -0.325
26 | AUUCCGUUGGCGUAAUGGUAACGCGUUUCCCUCCUAAGGAGAAGAUUGCGGGUUCGAGUCCCGUACGGAACG | -0.0938
27 | AUUCCGUUGGCGUAAUGGUAACGCGUUUCCCUCCUAAGGAGACGACUGCGGGUUCGAGUCCCGUAUGGAGUG | -0.32
28 | AUUCCGUUGGCGUAAUGGUAACGCGUUUCCCUCCUAAGGAGAAGACUGCGGGUUCGAGUCCCGUAAGGAACG | -0.123
29 | AUUCCGUUGGCGUAAUGGUAACGCGUUUCCCUCCUAAGGAGAAGAUUGCGGGUUCGAGUCCCGUAUGGGGUG | -0.255
30 | AUUCCGUUGGCGUAAUGGUAACGCGUUUCCCUCCUAAGGAGAAGAUUGCGGGUUCGAGUCCCGUACGGGAUG | -0.047
31 | AUUCCGUUGGCGUAAUGGUAACGCGUUUCCCUCCUAAGGAGAAGACUGCGGGUUCGAGUCCCGUAAGGGUUG | -0.303
32 | AUUCCGUUGGCGUAAUGGUAACGCGUUUCCCUCCUAAGGAGAAGACUGCGGGUUCGAGUCCCGUAAGGGUCG | -0.19
33 | AUUCCGUUGGCGUAAUGGUAACGCGUUUCCCUCCUAAGGAGAAGAUUGCGGGUUCGAGUCCCGUACGGGACG | -0.304
34 | AUUCCGUUGGCGUAAUGGUAACGCGUUUCCCUCCUAAGGAGAAGAUUGCGGGUUCGAGUCCCGUAAGGGAUG | -0.168
35 | AUUCCGUUGGCGUAAUGGUAACGCGUUUCCCUCCUAAGGAGAAGAUUGCGGGUUCGAGUCCCGUAAGGAUUG | -0.208
36 | AUUCCGUUGGCGUAAUGGUAACGCGUUUCCCUCCUAAGGAGACGAUUGCGGGUUCGAGUCCCGUAUGGAAUG | -0.219
37 | AUUCCGUUGGCGUAAUGGUAACGCGUUUCCCUCCUAAGGAGAAGAUUGCGGGUUCGAGUCCCGUAUGGGUCG | -0.286

From the RNAGym collection of RNA variant scans (doi:10.1038/s41586-018-0170-7)
